Measured values reported in ChEMBL document CHEMBL1152411, “Antiplasmodial isoflavanones from the roots of Sophora mollis” (J Nat Prod, 2009).

Legend:
[1] = Selectivity index, ratio of IC50 for CHO cells to IC50 for chloroquine-sensitive Plasmodium falciparum D10; assay type: toxicity, cell-based; conditions: hamster; read-out: Ratio IC50
Plasmodium falciparum = experiment: Antiplasmodial activity against chloroquine-sensitive Plasmodium falciparum D10; assay type: functional, organism-based
Outline: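 Asexual erythrocytic-stage P. falciparum kept in continuous in vitro culture (Trager–Jensen). Activity measured by the parasite lactate dehydrogenase assay, with chloroquine diphosphate as reference drug.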

CHO = experiment: Cytotoxicity against CHO cells by MTT assay; assay type: cell-based, Cricetulus griseus
Outline: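 Chinese hamster ovary (CHO) cells; growth and survival measured by MTT assay. Samples run in triplicate on one occasion, with emetine dihydrochloride as reference drug.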

[2] = Plasmodium falciparum, D10, read-out: IC50
[3] = Cricetulus griseus, CHO, read-out: IC50

Structure (SMILES) | IC50 (Plasmodium falciparum; [2]) | IC50 (Plasmodium falciparum) | selectivity ratio [1] | IC50 (CHO; [3]) | IC50 (CHO; cho)
O=C(/C=C/c1ccc(O)cc1)c1ccc(O)cc1O [ISOLIQUIRITIGENIN] | 32 µM |  | 1 | 45.9 µM | 
COc1c([C@]2(O)COc3c4c(cc(O)c3C2=O)OC(C)(C)CC4)ccc2c1CCC(C)(C)O2 [SOPHONOROL C] | 12.9 µM |  |  |  | Not Active
COc1c(O)cc([C@]2(O)COc3cc(O)cc(O)c3C2=O)c(OC)c1CC=C(C)C [SOPHONOROL D] | 106 µM |  | 2 | 172 µM | 
COc1cc2ccc(=O)oc2cc1O [SCOPOLETIN] | 494 µM |  |  |  | Not Active
O=c1cc(-c2ccc(O)c(O)c2)oc2cc(O)ccc12 | 19.3 µM |  | 3 | 49.3 µM | 
CC[C@H]1CN2CCc3cc(OC)c(OC)cc3[C@@H]2C[C@@H]1C[C@H]1NCCc2cc(OC)c(OC)cc21 [EMETINE] |  |  |  | 0.12 µM | 
O=c1c(-c2ccc(O)cc2)coc2c(O)c(O)ccc12 | 17.8 µM |  |  |  | Not Active
Oc1ccc2c(c1)OC[C@@H]1c3cc4c(cc3O[C@H]21)OCO4 [(+)-MAACKIAIN] | 177 µM |  |  |  | Not Active

Continued, in another order:

IC50 (Plasmodium falciparum; [2]) | IC50 (Plasmodium falciparum) | Structure (SMILES) | selectivity ratio [1] | IC50 (CHO; [3]) | IC50 (CHO; cho)
41 µM |  | COc1cc(O)c2c(c1CC=C(C)C)OC[C@@](O)(c1ccc(O)c(CC=C(C)C)c1OC)C2=O [SOPHONOROL F] | 3 |  | 
 | Not Active | COc1c([C@]2(O)COc3cc(O)cc(O)c3C2=O)ccc2c1C=CC(C)(CO)O2 (stereo not given in full) [SOPHORONOL B] |  |  | Not Active
 | Not Active | CC1(C)C=Cc2c(ccc([C@]3(O)COc4cc(O)cc(O)c4C3=O)c2O)O1 [SOPHORONOL A] |  |  | Not Active
12.8 µM |  | COc1ccc([C@]2(O)COc3c(CC=C(C)C)c(O)cc(O)c3C2=O)c(OC)c1CC=C(C)C [SOPHONOROL E] | 13 | 169 µM | 
114 µM |  | COc1c(C2(O)COc3cc(O)cc(O)c3C2=O)ccc2c1C=CC(C)(C)O2 (stereo not given) [SOPHORONOL] | 2 | 223 µM | 
